Active and inactive are the calls of the source. No cut-off for these calls is given here. Non-standard residues stand in square brackets, D forms with d. Residues, ends and D or L forms follow the SMILES beside them. *: point of attachment. Lys(thiomyristoyl) = CCCCCCCCCCCCCC(=S)NCCCC[C@H](N)C(=O)O; X4 = CN(C)c1ccc(/N=N/c2ccc(CC(=O)*)cc2)cc1; X1 = O=C(Cc1ccc(/N=N/c2ccc(O)cc2)cc1)*
Key:
[1] = molecular target: T1, NAD-dependent protein deacetylase sirtuin-2 (Homo sapiens) (UniProt Q8IXJ6); assay: Inhibition of recombinant human SIRT2 demyristoylase activity at 1 uM using p53(Myr)-AMC as substrate measured after 3 hrs in presence of NAD+ and trypsin by fluorescence assay relative to control
T1 sequence (whole entry): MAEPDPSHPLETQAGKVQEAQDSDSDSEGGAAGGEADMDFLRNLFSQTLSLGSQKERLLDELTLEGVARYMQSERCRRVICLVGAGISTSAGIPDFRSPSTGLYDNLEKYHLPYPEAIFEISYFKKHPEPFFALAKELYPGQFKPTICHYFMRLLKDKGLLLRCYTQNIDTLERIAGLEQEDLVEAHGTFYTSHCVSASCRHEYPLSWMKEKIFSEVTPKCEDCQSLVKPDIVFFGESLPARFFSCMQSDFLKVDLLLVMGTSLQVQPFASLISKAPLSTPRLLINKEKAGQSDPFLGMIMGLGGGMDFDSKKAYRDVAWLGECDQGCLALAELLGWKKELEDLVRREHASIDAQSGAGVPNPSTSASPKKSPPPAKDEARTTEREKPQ

[2] = molecular target: NAD-dependent protein deacylase sirtuin-6 (Homo sapiens) (UniProt Q8N6T7); assay: Inhibition of recombinant human N-terminal polyhis-tagged SIRT6 (1 to 355 residues) defatty-acylase activity expressed in Escherichia coli at 2 uM using SFP3 as substrate measured at 5 mins interval for 60 mins in presence of NAD+ by fluorescence assay relative to control
[3] = molecular target: T2, NAD-dependent protein deacetylase sirtuin-3, mitochondrial (Homo sapiens) (UniProt Q9NTG7); assay: Inhibition of recombinant human SIRT3 (118 to 399 residues) defatty-acylase activity expressed in Escherichia coli at 2 uM using SFP3 as substrate measured at 5 mins interval for 60 mins in presence of NAD+ by fluorescence assay relative to control
T2 sequence (whole entry): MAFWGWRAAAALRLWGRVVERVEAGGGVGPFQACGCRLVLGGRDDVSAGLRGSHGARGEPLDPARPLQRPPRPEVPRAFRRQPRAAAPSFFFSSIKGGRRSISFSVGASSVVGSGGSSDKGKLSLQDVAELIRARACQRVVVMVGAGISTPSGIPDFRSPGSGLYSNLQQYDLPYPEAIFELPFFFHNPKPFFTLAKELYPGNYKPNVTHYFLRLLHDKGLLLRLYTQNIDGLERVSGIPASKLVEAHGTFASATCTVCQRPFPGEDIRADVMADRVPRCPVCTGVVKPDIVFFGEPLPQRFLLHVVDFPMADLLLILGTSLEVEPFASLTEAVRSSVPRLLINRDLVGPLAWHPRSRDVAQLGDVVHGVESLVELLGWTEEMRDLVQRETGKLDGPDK
Outline: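 SIRT3 at 60 nM final with 2.5 μM SFP3 and 500 μM NAD⁺ in Tris-HCl pH 8.0, 150 mM NaCl, 1 mM DTT, 0.05% Triton X-100. Final DMSO 0.2%, or 0.5% for AGK2/NAM. Fluorescence Ex 485/Em 535 nm every 5 min for 60 min at 37 °C. n = 3.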

[4] = molecular target: T1, NAD-dependent protein deacetylase sirtuin-2 (Homo sapiens); assay: Inhibition of recombinant human SIRT2 defatty-acylase activity at 2 uM using SFP3 as substrate measured at 5 mins interval for 60 mins in presence of NAD+ by fluorescence assay relative to control
[5] = molecular target: T2, NAD-dependent protein deacetylase sirtuin-3, mitochondrial (Homo sapiens); assay: Inhibition of recombinant human SIRT3 (118 to 399 residues) demyristoylase activity expressed in Escherichia coli at 1 uM using p53(Myr)-AMC as substrate measured after 3 hrs in presence of NAD+ and trypsin by fluorescence assay relative to control
Outline: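 SIRT3 at 120 nM with 50 μM p53(Myr)-AMC and 500 μM NAD⁺ in Tris-HCl pH 8.0/NaCl/DTT/Triton buffer, 0.5% DMSO, 3 h at room temperature. Trypsin (100 nM) plus nicotinamide (1 mM) then added. Fluorescence Ex 355/Em 460 nm every 5 min for 20 min at 37 °C. n = 3.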

[6] = molecular target: T3, NAD-dependent protein deacetylase sirtuin-1 (Homo sapiens) (UniProt Q96EB6); assay: Inhibition of recombinant human C-terminal His6-tagged SIRT1 (Met1 to Ser747 residues) defatty-acylase activity expressed in Escherichia coli at 2 uM using SFP3 as substrate measured at 5 mins interval for 60 mins in presence of NAD+ by fluorescence assay relative to control
T3 sequence (whole entry): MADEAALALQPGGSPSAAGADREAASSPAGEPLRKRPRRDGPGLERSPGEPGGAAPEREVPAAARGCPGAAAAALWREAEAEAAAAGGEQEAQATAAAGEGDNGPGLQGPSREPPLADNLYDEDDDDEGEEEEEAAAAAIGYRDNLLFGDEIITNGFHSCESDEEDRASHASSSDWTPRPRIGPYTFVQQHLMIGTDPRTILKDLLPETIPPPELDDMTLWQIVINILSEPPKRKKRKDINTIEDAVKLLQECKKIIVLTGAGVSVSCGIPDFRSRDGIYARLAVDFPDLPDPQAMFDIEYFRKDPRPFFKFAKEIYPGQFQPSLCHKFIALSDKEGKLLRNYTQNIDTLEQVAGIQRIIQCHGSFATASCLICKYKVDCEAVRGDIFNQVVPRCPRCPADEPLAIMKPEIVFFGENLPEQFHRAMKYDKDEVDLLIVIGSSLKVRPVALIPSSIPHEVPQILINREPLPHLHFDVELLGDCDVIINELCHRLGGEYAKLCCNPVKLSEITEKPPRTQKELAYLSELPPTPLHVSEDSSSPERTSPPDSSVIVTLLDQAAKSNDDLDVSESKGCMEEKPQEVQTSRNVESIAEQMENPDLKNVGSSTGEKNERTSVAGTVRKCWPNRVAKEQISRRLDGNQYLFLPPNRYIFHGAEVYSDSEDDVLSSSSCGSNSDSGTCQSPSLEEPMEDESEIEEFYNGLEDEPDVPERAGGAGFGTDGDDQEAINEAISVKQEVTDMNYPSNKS

[7] = molecular target: T1, NAD-dependent protein deacetylase sirtuin-2 (Homo sapiens); assay: Inhibition of recombinant human SIRT2 deacylation activity at 1 uM using Fluor de Lys Sirt2 as substrate measured at 5 mins interval for 30 mins in presence of NAD+ by fluorescence assay relative to control
[8] = molecular target: T3, NAD-dependent protein deacetylase sirtuin-1 (Homo sapiens); assay: Inhibition of recombinant human C-terminal His6-tagged SIRT1 (Met1 to Ser747 residues) demyristoylase activity expressed in Escherichia coli at 1 uM using p53(Myr)-AMC as substrate measured after 3 hrs in presence of NAD+ and trypsin by fluorescence assay relative to control
Outline: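 SIRT1 at 14 nM final with 50 μM p53(Myr)-AMC and 500 μM NAD⁺ in Tris-HCl pH 8.0/NaCl/DTT/Triton buffer, 0.5% DMSO, 3 h at room temperature. Trypsin (100 nM final) plus nicotinamide (1 mM final) then added. Fluorescence Ex 355/Em 460 nm read every 5 min for 20 min at 37 °C. n = 3.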

[9] = molecular target: T1, NAD-dependent protein deacetylase sirtuin-2 (Homo sapiens); assay: Inhibition of recombinant human SIRT2 defatty-acylase activity using SFP3 as substrate measured at 5 mins interval for 60 mins in presence of NAD+ by fluorescence assay
[10] = molecular target: T1, NAD-dependent protein deacetylase sirtuin-2 (Homo sapiens); assay: Inhibition of recombinant human SIRT2 demyristoylase activity using H4K16-Myr as substrate measured after 2 hrs in presence of NAD+ by HPLC analysis
Outline: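 H4K16-Myr at 100 μM with 500 μM NAD⁺ and 175 nM SIRT2 in Tris-HCl pH 8.0/NaCl/Triton buffer without DTT, 0.5% DMSO, 2 h at 37 °C. Inhibitors at 0.1–10 μM; AGK2 at 50 μM, NAM at 500 μM. Stopped with HCl/MeOH. Demyristoylated H4K16 product measured by HPLC at 280 nm. Percent inhibition, n = 3.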

[11] = molecular target: T1, NAD-dependent protein deacetylase sirtuin-2 (Homo sapiens); assay: Inhibition of recombinant human SIRT2 deacylation activity using H4K16-Ac as substrate measured after 30 mins in presence of NAD+ by HPLC analysis
Outline: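 H4K16-Ac peptide at 100 μM with 500 μM NAD⁺ and 175 nM SIRT2 in Tris-HCl pH 8.0/NaCl/Triton buffer lacking DTT, 0.5% DMSO, 30 min at 37 °C. Inhibitors at 0.01–10 μM. Stopped with HCl in MeOH. Deacetylated product quantified by reversed-phase HPLC at 280 nm.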

[12] = system: HeLa; assay: Cytotoxicity against human HeLa cells assessed as reduction in cell viability at 50 uM measured after 72 hrs by CCK8 assay; format: functional, cell-based
Outline: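 HeLa cells, 1.0 × 10⁴ per well on PLL-coated plates, grown overnight in DMEM with 10% FBS and penicillin/streptomycin, 37 °C, 5% CO₂. Compounds added in DMEM (2% DMSO stock), range 1.56–50 μM final, for 72 h. CCK-8 reagent then 2 h at 37 °C, absorbance read at 450 nm. DMSO control.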

[13] = molecular target: T1, NAD-dependent protein deacetylase sirtuin-2 (Homo sapiens); assay: Non-competitive inhibition of recombinant human SIRT2 defatty-acylase activity at 15 to 30 nM using SFP3 as substrate measured at 1 min interval for 30 mins in presence of varying levels of NAD+ by Michaelis-Menten plot analysis
[14] = molecular target: T1, NAD-dependent protein deacetylase sirtuin-2 (Homo sapiens); assay: Time-dependent inhibition of recombinant human SIRT2 defatty-acylase activity at 15.6 to 250 nM using SFP3 as substrate measured at 5 mins interval for 60 mins in presence of NAD+ by fluorescence assay

NAD-dependent protein deacylase sirtuin-6 (Homo sapiens), sequence (Q8N6T7 whole entry, the tested form may be a part): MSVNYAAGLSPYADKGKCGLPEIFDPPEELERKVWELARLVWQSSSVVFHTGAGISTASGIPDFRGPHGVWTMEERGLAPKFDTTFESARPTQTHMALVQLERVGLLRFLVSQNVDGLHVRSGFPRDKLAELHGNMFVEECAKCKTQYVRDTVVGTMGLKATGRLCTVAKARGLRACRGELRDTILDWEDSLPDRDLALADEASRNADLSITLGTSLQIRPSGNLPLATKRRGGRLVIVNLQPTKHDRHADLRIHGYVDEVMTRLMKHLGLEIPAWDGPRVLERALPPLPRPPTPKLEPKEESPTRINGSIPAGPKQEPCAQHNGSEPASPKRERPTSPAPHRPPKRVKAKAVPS

inhibition [2]	inhibition [10]	inhibition [11]	inhibition [13]	Structure (SMILES)	Activity [12]	other results
-3.5%				CCCCCCCCCCCCCC(=O)NCCCC[C@H](NC(=O)OCc1ccccc1)C(=O)Nc1ccccc1		inhibition [1]: 5.2%; inhibition [3]: -2.3%; inhibition [4]: 2.8%; inhibition [5]: 1.7%; inhibition [6]: -0.59%; inhibition [7]: 42%; inhibition [8]: 1.7%
				O=C(Cc1ccc(/N=N/c2ccccc2)cc1)NCCCC[C@H](NC(=O)OCC1c2ccccc2-c2ccccc21)C(=O)O		inhibition [9]: inactive
43%	Dose-dependent effect	Dose-dependent effect	Active	CC[C@H](C)[C@H](NC(=O)[C@H](CCCNC(=N)N)NC(C)=O)C(=O)N[C@@H](CCCCNC(=O)Cc1ccc(/N=N/c2ccc(O)cc2)cc1)C(=O)N[C@@H](CCCNC(=N)N)C(=O)N[C@@H](Cc1ccc(O)cc1)C(N)=O (Ac-RIK(X1)RY-NH2)	inactive	
40%				CC[C@H](C)[C@H](NC(=O)[C@H](CCCNC(=N)N)NC(C)=O)C(=O)N[C@@H](CCCCNC(=O)Cc1ccc(/N=N/c2ccc(N(C)C)cc2)cc1)C(=O)N[C@@H](CCCNC(=N)N)C(=O)N[C@@H](Cc1ccc(O)cc1)C(N)=O (Ac-RIK(X4)RY-NH2)		TDI [14]: Active
	Dose-dependent effect	Dose-dependent effect	Active	CCCCCCCCCCCCCC(=S)NCCCC[C@H](NC(=O)[C@@H](NC(=O)[C@H](CCCNC(=N)N)NC(C)=O)[C@@H](C)CC)C(=O)N[C@@H](CCCNC(=N)N)C(=O)N[C@@H](Cc1ccc(O)cc1)C(N)=O (Ac-RI[Lys(thiomyristoyl)]RY-NH2)	inactive	

From ChEMBL document CHEMBL4304758, “Development of Peptide-Based Sirtuin Defatty-Acylase Inhibitors Identified by the Fluorescence Probe, SFP3, That Can Efficiently Measure Defatty-Acylase Activity of Sirtuin” (J Med Chem, 2019)
